OX1R antag-1: antagonists of human orexin 1 receptor (OX1R) | AID 485270 | O43613 | 330,000 tested, 1.8% active | OX1R-expressing cells, FRET antagonist read-out | inhibition, % at 6.6 µM; in the data active = inhibition mostly above about 38%, no sharp cut-off; inactive = mostly below about 40%;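 also: 0% = agonist challenge alone and 100% = reference antagonist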
Target sequence (O43613 whole entry, looked up): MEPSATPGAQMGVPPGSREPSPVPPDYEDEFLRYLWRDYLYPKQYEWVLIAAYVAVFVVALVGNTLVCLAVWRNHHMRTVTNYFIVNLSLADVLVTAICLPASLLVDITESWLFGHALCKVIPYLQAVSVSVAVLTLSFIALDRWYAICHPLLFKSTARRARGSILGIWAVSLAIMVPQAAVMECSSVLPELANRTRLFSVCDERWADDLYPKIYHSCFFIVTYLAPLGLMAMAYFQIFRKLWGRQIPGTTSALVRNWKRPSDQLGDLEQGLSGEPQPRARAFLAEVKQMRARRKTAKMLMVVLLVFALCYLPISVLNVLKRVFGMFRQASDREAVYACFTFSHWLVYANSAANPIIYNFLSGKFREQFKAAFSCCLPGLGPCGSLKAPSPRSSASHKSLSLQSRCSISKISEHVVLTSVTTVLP
CHO parental Ca: counter-screen: ATP calcium response change in parental CHO cells; inhibition, % at 5.6 µM; parental CHO-K1, ATP-induced calcium, Fluo-8 fluorescence; 330,000 tested, 0.63% active;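 active = inhibition above that plate's mean sample inhibition plus 3 SD, cut at about 26% in these data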;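 also: 0% = ATP-challenged DMSO wells and 100% = DMSO wells without ATP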
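Test system: parental CHO cells; detection: calcium-sensitive Fluo-8 fluorescence; evaluation: percent inhibition of calcium signal; also added: ATP as calcium-mobilizing challenge; repeats: one well per compound; control set: ATP-challenged DMSO wells low, unchallenged DMSO wells high; compound: single nominal dose of 5.6 µM per compound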
OX1R antag-2: blocks the human orexin 1 receptor. O43613. CHO/OX1R cells, Fluo-8 calcium fluorescence, orexin A. inhibition, % at 5 µM. 330,000 tested, 0.43% active. AID 434989;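 active = inhibition above its plate's threshold, mean inhibition of all tested compounds on the plate plus 3 SD, cut at about 37% in these data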;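 also: 0% = orexin A challenge wells and 100% = SB-334867-A antagonist wells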
TAAR1 ag: agonists of human TAAR1; AID 624467; Q96RJ0; activation, % at 3 µM; CHO RD-HGA16 TAAR1, Fluo-8 calcium fluorescence; vehicle wells 0%, saturating PEA agonist 100%; 360,000 tested, 0.99% active;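 active = activation above the mean activation of all test compounds in the run plus 3 SD, cut at about 38% in these data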
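Assay system – CHO-derived RD-HGA16 cells with stable Gα16 and human TAAR1 · Compound dosing – one-point dosing at 3 µM (nominal) · Incubation – 17-24 h seeding, 75 min 37 °C dye, 30 min RT · Measured by – kinetic Fluo-8 calcium fluorescence · Control set – DMSO vehicle as 0%, PEA at EC100 as 100% · Repeats – single well for each compound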
TAAR1 antagonist: antagonists of human TAAR1. Q96RJ0. CHO RD-HGA16 TAAR1, Fluo-8 calcium fluorescence, antagonist. inhibition, % at 3 µM. 360,000 tested, 1.5% active. AID 624466;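 active = inhibition above a per-plate cutoff, the mean inhibition of test compounds on that plate plus 3 SD, cut at about 49% in these data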;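 also: 0% = DMSO plus EC80 beta-PEA response and 100% = DMSO alone without agonist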
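test system = CHO RD-HGA16 cells bearing hTAAR1 | replication = singlicate | controls = DMSO-only wells and EC80 β-PEA-stimulated wells | reagent = EC80 β-phenethylamine stimulus | read-out basis = percent inhibition of PEA-evoked calcium signal, max/basal emission ratio | schedule = seeding 17-24 h prior, 75-min 37 °C, 30-min RT dye loading | signal = kinetic Fluo-8 calcium fluorescence measurement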
nonsel antag count: counter-screen for TAAR1 antagonists: nonselective antagonists; shares compounds with TAAR1 antagonist; counterscreen cell line, calcium fluorescence, antagonist mode; inhibition, % at 3 µM; 2,400 tested, 77% active; AID 651780; in the data active = inhibition above about 22%;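 also: CHO-Ga16 host cells stimulated with ATP at an EC80 level; 0% = agonist EC80 plus vehicle and 100% = vehicle without agonist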
TAAR1 ant conf: human TAAR1 antagonism, confirmed; shares compounds with TAAR1 antagonist; TAAR1-expressing cells, fluorescence antagonist read-out; inhibition, % at 3 µM; 2,400 tested, 40% active; AID 651785; in the data active = inhibition above about 49%;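 also: CHO-Ga16 host cells challenged with agonist PEA near its EC80; 0% = agonist at EC80 plus vehicle and 100% = vehicle with no agonist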
Ga16 nonsel ag: counter-screen for TAAR1 antagonists: nonselective Ga16 agonists; activation, % at 3 µM; shares compounds with TAAR1 antagonist; 2,400 tested, 18% active; AID 651953; Ga16-expressing cells, calcium fluorescence, agonist counterscreen; in the data active = activation above about 12%;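 also: 0% = vehicle wells and 100% = saturating stimulus response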
TAAR1 ag counter: TAAR1 agonism, antagonist counter-screen; shares compounds with TAAR1 antagonist; hTAAR1 cell line, fluorescence activation, agonist mode; activation, % at 3 µM; 2,400 tested, 2% active; AID 651955; in the data active = activation above about 37%;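 also: CHO cells stably expressing TAAR1 with calcium dye readout; 0% = DMSO vehicle and 100% = full agonist response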
An asterisk follows results filed as active; . = no result given; ! = a repeat was not active. The list is not random: actives were taken first. Their share in the collection is about 3.9%.

SMILES	OX1R antag-1	CHO parental Ca	OX1R antag-2	TAAR1 ag	TAAR1 antagonist	nonsel antag count	TAAR1 ant conf	Ga16 nonsel ag	TAAR1 ag counter
COc1ccc(-c2cc(NC(=O)Cc3c[nH]c4ccccc34)ccc2Nc2cccnc2)cc1F	.	.	.	20	90*	39*	65*	10	12
N#Cc1cc(C#N)c(N2CCN(c3cccc(Cl)n3)CC2)nc1N	13	-13	-24	32	58*	34*	49*	19*	24
O=C(CN1CCN(c2ccccc2O)CC1)Nc1ccnn1C1CCCC1	2	-23	-19	9	-6	.	.	.	.
COc1cccc(-c2cnc3c(NC(C)=O)cc(-c4ccsc4)cn23)c1	.	.	.	6	73*	41*	66*	13*	12
COc1cc2ccccc2cc1C(=O)N/N=C/c1cccs1	.	.	.	1	-13	.	.	.	.
NC(=O)CN1C(=O)NC2(CCCc3sccc32)C1=O (stereo unspecified)	7	-2	-14	1	-18	.	.	.	.
CCCS(=O)(=O)NC(=O)C1(C)CCN(C(=O)C2(c3ccc(Cl)cc3)CCCC2)C1 (stereo unspecified)	.	.	.	0	-25	.	.	.	.
CCc1cccc2c(C(=O)COC(=O)c3nn(C)c(=O)c4ccccc34)c[nH]c12	60	-2	9	26	58*	37*	49	14*	11
CCOC(=O)C1(Cc2cccc(F)c2)CCN(C(=O)C2CCC2)CC1	11	-4	-17	6	105*	14	-3	5	6
COc1ccc(C(N)c2csc(Nc3ccc(S(C)(=O)=O)cc3)n2)cc1 (stereo unspecified)	.	.	.	3	-3	.	.	.	.
C[C@H](c1ccccc1)N1C[C@@H](COCc2ccccc2)Oc2cccc(Oc3ccc(F)cc3)c2S1(=O)=O	.	.	.	3	-5	.	.	.	.
CC(C)Cc1ccc(-c2cc3nc(NCCCn4ccnc4)ccn3n2)cc1	.	.	.	17	15	.	.	.	.
O=C(Cc1n[nH]c(=O)c2ccccc12)OCC(=O)N(Cc1ccccc1)Cc1ccccc1	12	-10	-31	4	57*	21	38	4	3
Cc1ccc(CNC(=O)c2oc3ccc(S(=O)(=O)N4CCOCC4)cc3c2C)cc1	-4	-7	-2	26	47	.	.	.	.
COc1ccc(-c2cc(C(=O)N(C)CC(=O)Nc3ccccc3C(F)(F)F)c3ccccc3n2)cc1OC	.	.	.	22	67*	34*	49*	8	9
Cc1nc2nc[nH]n2c(=O)c1NS(=O)(=O)c1ccc(F)cc1	8	1	0	6	9	.	.	.	.
O=C(CCN1C(=O)/C(=C/c2cccs2)SC1=S)Nc1cccc(O)c1	18	-1	6	28	72*	47*	60*	16*	18
C[C@@H]1ON(C)[C@H]2C[C@H]3c4[nH]c5c(-c6ccc(C(F)(F)F)cc6)cccc5c4CCN3C(=O)[C@@H]12	.	.	.	2	-12	.	.	.	.
Nc1c(C(=O)NCC2CCCO2)sc2nc3c(c(-c4ccco4)c12)CC/C3=C\c1ccco1 (stereo unspecified)	.	.	.	16	53*	-2	0	3	2
O=C(NCc1ccccc1)C(c1ccc(O)cc1)N(C(=O)c1cnccn1)c1ccccc1 (stereo unspecified)	-2	-16	-14	17	63*	34*	53*	11	11
CCC(C)Sc1cccc(-c2nc3ccc(C)cn3c2NC2CCCCC2)c1 (stereo unspecified)	13	0	-70	24	57*!	35*	49*	11	15
COc1ccccc1-c1nc2s/c(=C\c3cccs3)c(=O)n2n1	-1	1	-5	6	-2	.	.	.	.
O=C(NCc1ccc(F)cc1)c1cccc2c1C(=O)c1ccc(N3CCOCC3)cc1S2(=O)=O	6	-18	-17	36	55*	27*	45	9	7
CN(Cc1nccn1C)C(=O)c1cc(COc2ccc3ncccc3c2)on1	16	3	-9	4	9	.	.	.	.
O=C(CCN1C(=O)c2ccccc2C1=O)OCN1C(=O)c2ccccc2C1=O	14	8	-20	11	-2	.	.	.	.
SMILES	OX1R antag-1	CHO parental Ca	OX1R antag-2	TAAR1 ag	TAAR1 antagonist	nonsel antag count	TAAR1 ant conf	Ga16 nonsel ag	TAAR1 ag counter
CCNC(=O)C1(C)CCN1CCC(=O)c1ccc(C)cc1 (stereo unspecified)	.	.	.	0	-11	.	.	.	.
OC1(c2cccc(C(F)(F)F)c2)CCN(c2ccc(-c3ccccc3)nn2)CC1	15	-5	-13	10	75*	19	39	4	-1
COCCCN1C(=O)C(CC(=O)NCc2ccco2)CC(C(=O)N(C(C)C)C(C)C)=C1C (stereo unspecified)	.	.	.	0	-12	.	.	.	.
COc1cc(C#N)ccc1OCC(=O)Nc1cccc(S(=O)(=O)N(C)c2ccccc2)c1	.	.	.	12	74*	36*	49*	10	7
COC(=O)c1cc(NC(=O)c2cc(C(C)(C)C)nn2Cc2ccc(F)cc2)ccc1N1CCOCC1	4	-26	-6	3	63*	31*	46	4	0
Cc1cc(NC(=O)COC(=O)c2cccc(S(=O)(=O)N3CCOCC3)c2)no1	12	-11	-21	19	-6	.	.	.	.
COc1ccc(CNC(=O)C(c2ccco2)N(C(=O)c2ccccn2)c2ccccc2)cc1 (stereo unspecified)	10	-20	-7	10	64*	22*	34	6	4
CCOC(=O)CCP(=O)(O)C(C)(O)c1ccccc1 (stereo unspecified)	12	-2	-6	6	107*	-1	-2	7	7
O=C(N/N=C/c1ccc2cccc(OCc3ccccc3)c2n1)c1ccc(Br)cc1	12	-24	-14	10	62*	21	47	4	2
CSc1cccc(NC(=O)N2CCc3ccc(NC(=O)c4ccccn4)cc3C2)c1	20	-16	-13	5	62*	40*	45	9	5
COCCNc1nc(Nc2ccc(Cl)cc2F)c2sccc2n1	.	.	.	1	11	.	.	.	.
CC(=O)c1ccc(-c2cccc(-c3nc4ccccn4c3NC3CCCCC3)c2)cc1	42	-23	-18	12	59*	23*	46	4	6
C=CCN(C(=O)C1CC(=O)N(C2CCCC2)C1)c1nc(-c2ccc(S(C)(=O)=O)cc2)cs1 (stereo unspecified)	14	1	-9	33	78*	38*	65*	18*	30
